# High-throughput results deposited in PubChem BioAssay by Broad Institute.
# In the library only some 5.8% were active in any assay of this set; here they are far more common.
# IDH1 mut inh: inhibitors of IDH1 R132H reductase, primary screen, biochemical, plate reader, single point; diaphorase/resazurin fluorescence, 60 min; inhibition, % at 10 µM; Isocitrate dehydrogenase [NADP] cytoplasmic (Homo sapiens), O75874; hit rate 0.18% among 70,000; in the data active = inhibition above about 34%
# Tcruzi prolif: T. cruzi intracellular proliferation inhibitors, primary screen, cell-based, beta-gal Tulahuen parasites, NIH3T3 host, luminescence. T. cruzi beta-gal in NIH3T3, GalScreen luminescence, 90 h. hit rate 5.9% among 77,000. inhibition, % at 8.34 µM;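 active = mean inhibition above about 93%, with at least 55% of replicates each passing it, limit read from the data, passing the limit was not always enough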
# Pf Dd2 inh: P. falciparum Dd2 growth inhibitors, primary screen, SYBR Green fluorescence, single dose replicates | 72 h; stronger effect = lower value | activity change, % at 10 µM | hit rate 2.3% among 94,000 | AID 1159554, 2015; in the data active = activity change below about -80%
# KDM4C inh: inhibitors of GASC-1 (KDM4C) histone demethylase, primary screen, biochemical, single concentration HTS. inhibition, % at 12.5 µM. Lysine-specific demethylase 4C (Homo sapiens), Q9H3R0. GST-KDM4C 2-372, H3K9me3 peptide, LANCE TR-FRET. hit rate 0.15% among 96,000;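 active = mean replicate inhibition above about 25%, with at least 55% of replicates also reaching it, limit read from the data, passing the limit was not always enough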
# Target sequence (Q9H3R0 2-372 limits assumed): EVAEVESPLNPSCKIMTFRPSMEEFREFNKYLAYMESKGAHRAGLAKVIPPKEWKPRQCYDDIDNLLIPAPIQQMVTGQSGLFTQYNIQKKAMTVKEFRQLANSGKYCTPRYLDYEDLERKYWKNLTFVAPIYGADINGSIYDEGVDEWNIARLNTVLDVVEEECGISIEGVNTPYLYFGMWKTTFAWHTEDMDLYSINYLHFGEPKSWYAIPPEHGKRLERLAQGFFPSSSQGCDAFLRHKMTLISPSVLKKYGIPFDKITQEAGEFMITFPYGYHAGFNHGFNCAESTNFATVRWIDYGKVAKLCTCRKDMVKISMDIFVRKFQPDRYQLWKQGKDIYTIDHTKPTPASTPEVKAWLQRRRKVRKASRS
#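 System: N-terminal GST-fused human GASC-1 (KDM4C) fragment, residues 2-372; amount: enzyme final amount 10 nM; incubation: reaction 30 min RT, detection step 1 h RT; medium: HEPES buffer, pH 7.5, plus ascorbate; technique: LANCE TR-FRET, Eu antibody, ULight-streptavidin, EDTA, ex 340 nm, em 618/671 nm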
# A number is an active result; i = inactive; ? = inconclusive; nt = not tested or not shown; ! = not confirmed by another sample.
SMILES,IDH1 mut inh,Tcruzi prolif,Pf Dd2 inh,KDM4C inh
CC(=O)N(C)C[C@@H]1[C@@H](c2ccc(C3=CCCC3)cc2)[C@@H](CO)N1CC1CC1,nt,i,i,i
C[C@H](CO)N1C[C@H](C)[C@@H](CN(C)Cc2ccc(Cl)c(Cl)c2)Oc2ccc(NC(=O)Nc3cccc4ccccc34)cc2C1=O,nt,i,i,i
COc1ccc(CN2C[C@H](C)[C@@H](OC)CN(C)C(=O)c3cc(NC(=O)c4nc5ccccc5s4)ccc3OC[C@@H]2C)cc1,i,nt,-85,i
C/C=C/c1ccc2c(c1)O[C@H](CN(C)Cc1ccc(C(=O)O)cc1)[C@@H](C)CN([C@H](C)CO)S2(=O)=O,i,nt,-85.9,i
COc1ccc(NC(=O)N2CCC3(CC2)CN(C(=O)C2CCC2)[C@@H](CO)c2c3c3ccc(OC)cc3n2C)cc1,nt,nt,-93.5,i
COc1ccccc1NC(=O)N[C@@H]1CC[C@H](CCNS(=O)(=O)c2ccc(Cl)cc2)O[C@@H]1CO,i,i,i,i
C[C@@H](NC(=O)C[C@H]1C[C@@H]2c3cc(NC(=O)c4cccnc4)ccc3O[C@@H]2[C@@H](CO)O1)c1ccccc1,i,i,i,i
Cn1cnc(S(=O)(=O)N2C[C@@H](O)COC[C@@H]3O[C@H](CC(=O)NC4CCCC4)CC[C@H]32)c1,nt,i,i,i
O=C(c1cccc(F)c1)N1CCCCN2[C@H](CO)[C@@H](c3ccc(-c4ccc(F)cc4)cc3)[C@H]2C1,nt,i,i,nt
COc1ccc(NC(=O)N(C)C[C@@H]2OCc3ccccc3-c3c(n(C)c4ccccc34)C(=O)N([C@H](C)CO)C[C@@H]2C)c(OC)c1,nt,i,i,i
COc1ccc2c3c(n(C)c2c1)[C@H](CO)N(C(=O)c1cnccn1)CC31CCN(C(C)=O)CC1,nt,nt,i,i
C[C@@H]1CCCCO[C@H](CN(C)C(=O)Nc2ccc3c(c2)OCO3)[C@@H](C)CN([C@H](C)CO)C(=O)c2cc(NC(=O)Nc3ccc(C(F)(F)F)cc3)ccc2O1,nt,i,i,i
COCC(=O)N1CC2(C1)CN(Cc1ccccn1)[C@@H](CO)c1[nH]c3cc(OC)ccc3c12,nt,nt,-82,i
C[C@H]1CN([C@@H](C)CO)S(=O)(=O)c2ccc(C#CCN(C)C)cc2O[C@H]1CN(C)Cc1cccnc1,i,i,i,i
C[C@@H]1CCCCO[C@H](CN(C)Cc2ccc(Cl)c(Cl)c2)[C@@H](C)CN([C@H](C)CO)C(=O)c2cc(NC(=O)CCCCCC(=O)Nc3ccccc3N)ccc2O1,i,nt,-90,i
Cc1ccc(S(=O)(=O)N(C)C[C@H]2OCc3ccccc3-c3c(n(C)c4ccccc34)C(=O)N([C@@H](C)CO)C[C@@H]2C)cc1,nt,i,-92,i
COc1ccc2c3c([nH]c2c1)[C@@H](CO)N(S(=O)(=O)c1cn(C)cn1)CC31CCN(CC2CCCC2)CC1,nt,nt,i,i
C[C@H](CO)N1C[C@H](C)[C@@H](CN(C)Cc2ccccc2)Oc2cc(C#Cc3ccccn3)ccc2S1(=O)=O,i,i,i,i
C[C@H]1CN([C@@H](C)CO)S(=O)(=O)c2ccc(C#CC3CC3)cc2O[C@H]1CN(C)Cc1cccc(F)c1,i,nt,i,i
COc1ccc(CN(C)C[C@H]2OCCCC[C@H](C)Oc3ccc(NC(=O)Nc4ccc(F)cc4)cc3C(=O)N([C@@H](C)CO)C[C@H]2C)cc1,i,i,-83,i
C[C@@H]1CN([C@@H](C)CO)S(=O)(=O)c2ccc(-c3ccc(F)cc3)cc2O[C@@H]1CN(C)Cc1cccc(F)c1,i,i,i,i
COc1ccc(NC(=O)N2C[C@H](O)COC[C@@H]3O[C@H](CC(=O)N4CCN(C)CC4)CC[C@H]32)cc1,nt,i,i,i
C[C@H](CO)N1C[C@H](C)[C@H](CN(C)S(=O)(=O)c2ccc(C(F)(F)F)cc2)OCc2ccccc2-c2ccccc2C1=O,i,i,-85,i
CO[C@H]1CN(C)C(=O)c2cc(NC(=O)c3nc4ccccc4s3)ccc2OC[C@@H](C)N(Cc2ccncc2)C[C@H]1C,i,i,nt,i
O=S(=O)(Nc1nccs1)c1ccc(NS(=O)(=O)c2cc(Cl)ccc2Cl)cc1,39,nt,nt,nt
SMILES,IDH1 mut inh,Tcruzi prolif,Pf Dd2 inh,KDM4C inh
O=C(C1CCCC1)N1CC[C@@H]2[C@H]1c1cc(-c3cccc(F)c3)ccc1N[C@@H]2CO,nt,nt,-81.8,i
C(=C\c1ccc(C2[C@@H]3CN(Cc4nccs4)C[C@H]2N3)cc1)/c1ccccc1 (stereo partly specified),nt,nt,-88!,i
Cc1ccc(S(=O)(=O)N(C)C[C@H]2OCCCC[C@H](C)Oc3ccc(NC(=O)Nc4ccc(F)cc4)cc3C(=O)N([C@H](C)CO)C[C@H]2C)cc1,i,nt,?,i
CC(C)NC(=O)N(C)C[C@H]1Oc2ncc(C#Cc3ccccc3F)cc2C(=O)N([C@@H](C)CO)C[C@@H]1C,i,i,-82.1,i
C[C@@H]1CN([C@H](C)CO)C(=O)c2cccc(NC(=O)C3CCCCC3)c2O[C@H]1CN(C)Cc1ccc(C(=O)Nc2ccccc2N)cc1,nt,i,-86,i
COc1ccc2c3c([nH]c2c1)[C@H](CO)N(C(=O)Nc1ccc(F)cc1)CC31CCN(S(=O)(=O)c2ccc(C)cc2)CC1,nt,nt,-82.3,i
Cc1ccc(S(=O)(=O)Nc2ccc3c(c2)C(=O)N([C@@H](C)CO)C[C@@H](C)[C@@H](CN(C)Cc2ccc4c(c2)OCO4)O3)cc1,i,i,i,i
C[C@@H]1CN([C@H](C)CO)C(=O)c2ccccc2-c2ccccc2CO[C@H]1CN(C)C(=O)Nc1cccc(C(F)(F)F)c1,nt,i,-87,i
CO[C@@H]1CN(C)C(=O)c2ccc(NC(=O)c3ccccc3)cc2OC[C@H](C)N(C)C[C@@H]1C,89.1,i,nt,i
O=C(CCC1COc2ccccc2O1)Nc1ccc(NC(=O)c2ccccc2F)cc1 (stereo unspecified),i,nt,nt,nt
N#Cc1ccc(-c2ccc3c(c2)[C@@H]2[C@@H](CCN2C(=O)C2CCC2)[C@@H](CO)N3)cc1,nt,nt,-84.2,i
CO[C@H]1CN(C)C(=O)c2cc(NC(C)=O)ccc2OC[C@@H](C)N(C(=O)Cc2ccccn2)C[C@H]1C,i,i,i,i
CC(=O)O[C@@H]1CC(=O)OC(C)(C)C2CC(=O)[C@]3(C)C(CC[C@@]4(C)[C@H](c5ccoc5)OC(=O)[C@H]5O[C@]543)[C@]21C (stereo partly specified),i,nt,nt,nt
COc1ccc(S(=O)(=O)N(C)C[C@H]2OCCCC[C@H](C)Oc3ccc(NC(=O)Nc4ccccc4)cc3C(=O)N([C@H](C)CO)C[C@H]2C)cc1,nt,i,?,i
O=C1CN(S(=O)(=O)c2ccccc2)C[C@H]2[C@@H](c3ccc(C#CCc4ccccc4)cc3)[C@@H](CO)N12,nt,nt,i,i
C[C@@H]1CCCCO[C@H](CN(C)C)[C@@H](C)CN([C@@H](C)CO)C(=O)c2cc(NC(=O)c3ccccc3)ccc2O1,i,i,i,i
Cc1ccccc1S(=O)(=O)N(C)C[C@H]1OCc2ccccc2-c2ccccc2C(=O)N([C@H](C)CO)C[C@H]1C,i,i,-86,i
C[C@@H]1CN([C@H](C)CO)C(=O)c2cc(/C=C/c3ccccc3)cnc2O[C@@H]1CN(C)S(=O)(=O)c1ccccc1F,i,i,i,i
COc1ccc(NC(=O)N(C)C[C@H]2OCc3ccccc3-c3c(n(C)c4ccccc34)C(=O)N([C@@H](C)CO)C[C@@H]2C)c(OC)c1,nt,i,-85,i
C/C=C/c1ccc2c(c1)O[C@@H](CN(C)CCC)[C@@H](C)CN([C@H](C)CO)S2(=O)=O,52.8,i,i,37.9
